The values that follow come from ChEMBL document CHEMBL5335784, “Discovery of a novel 1,3,4-oxadiazol-2-one-based NLRP3 inhibitor as a pharmacological agent to mitigate cardiac and metabolic complications in an experimental model of diet-induced metaflammation” (Eur J Med Chem, 2023).

The source made the active and inactive calls. The calls are words filed in the database; no cut-off is given here.

Data set [1] has as its system Rattus norvegicus. Kind of data set: Inhibition of ischemia/reperfusion-induced NLRP3 inflammasome activation in ischemia/reperfusion-induced myocardial injury and standard diet fed Wistar rat model assessed as decrease in NLRP3 protein expression at 20 mg/kg/day, ip administered for 4 weeks followed by excised heart exposed to global ischemia for 30 mins and reperfusion for 120 mins by immunoblot analysis. The format is functional, organism-based. The procedure, abridged: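 Left ventricles from Langendorff hearts (30 min global ischemia/120 min reperfusion) of HFD or SD rats dosed 20 mg/kg/day i.p. for the final 28 days. Tissue homogenized in RIPA buffer with protease/phosphatase inhibitors. 50 μg protein run on 8% SDS-PAGE and immunoblotted for NLRP3 (1:500), normalized to β-actin by densitometry; n=4 per group.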
On the technique in general: A western blot detects proteins with antibodies after separation by electrophoresis.

The subject of data set [2] is Rattus norvegicus. Kind of data set: Inhibition of ischemia/reperfusion-induced oxidative stress in ischemia/reperfusion-induced myocardial injury and standard diet fed Wistar rat model assessed as decrease in cardiac MDA level at 20 mg/kg/day, ip administered for 4 weeks followed by excised heart exposed to global ischemia for 30 mins and reperfusion for 120 mins by TBARS assay. Type of data set: functional, organism-based. The procedure, abridged:
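Same rat diet, dosing and Langendorff ischemia/reperfusion protocol. LV homogenized 10% w/v in 0.9% KCl pH 7.4. Homogenate heated at 100 °C for 15 min with TCA and TBA plus butylated hydroxytoluene, centrifuged, and read at […]. MDA expressed as nmol/g heart tissue, compared with sham hearts perfused for 190 min.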

The subject of data set [3] is Rattus norvegicus. Kind of data set: Cardioprotective activity against myocardial ischemia/reperfusion injury-induced contractile impairment and high fat diet fed obese Wistar rat model assessed as developed LVP recovery at 20 mg/kg/day, ip administered for 4 weeks followed by excised heart exposed to global ischemia for 30 mins and reperfusion for 120 mins and measured at the end of reperfusion (reference value: 32 +/-4 mmHg). Type of data set: functional.

The test system of data set [4] is Rattus norvegicus. Kind of data set: Cardioprotective activity against myocardial ischemia/reperfusion injury-induced contractile impairment and standard diet fed Wistar rat model assessed as left ventricular end diastolic pressure at 20 mg/kg/day, ip administered for 4 weeks followed by excised heart exposed to global ischemia for 30 mins and reperfusion for 120 mins and measured at the end of reperfusion (reference value: 21 +/-2 mmHg). Type of data set: functional.

A short description of data set [5]: Drug metabolism in human THP-1 cells assessed as half time for compound hydrolysis to 2-(5-(2-Chlorobenzyl)-2-oxo-1,3,4-oxadiazol-3(2H)-yl)acetic acid at 100 uM by RP-HPLC analysis. Type of data set: ADME, cell-based. The procedure, abridged: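 PMA-differentiated THP-1 cells lysed in RIPA buffer. Compound added to lysate at 100 μM final (from 10 mM DMSO stock) at 37 °C. Aliquots at intervals deproteinized with CH3CN/0.1% TFA and quantified by RP-HPLC against standards. Pseudo-first-order t1/2 from exponential decay fit; three experiments.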

Data set [6] can be described thus: Effect on glyco-metabolic profile in standard diet fed Wistar rat assessed as effect on HDL cholesterol level in plasma at 20 mg/kg/day, ip administered for 4 weeks. Type of data set: toxicity, organism-based. To be noted: in vivo, 672 h. The procedure, abridged:
(§1)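 Rats fed HFD or SD for 12 weeks, dosed 20 mg/kg/day i.p. in saline/2% DMSO/5% Cremophor-EL during the final 28 days. Serum obtained after sacrifice by centrifuging blood at 2000 x g, 10 min, 4 °C. Glucose read by glucometer; total, HDL and LDL cholesterol and triglycerides measured with commercial kits. n=6–7 per group.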

In data set [7] the test system is Rattus norvegicus. In words: Antiinflammatory activity against high fat diet fed-induced metaflammation Wistar rat model assessed as reduction in HFD-induced metabolic alterations by measuring reduction in plasma glucose level at 20 mg/kg/day, ip administered for 4 weeks by glucometer analysis. The format is functional, organism-based. The procedure, abridged:
as §1

In data set [8] the test system is Rattus norvegicus. Kind of data set: Cardioprotective activity against ischemia/reperfusion-induced myocardial injury and standard diet fed Wistar rat model assessed as decrease in LDH activity in coronary effluents at 20 mg/kg/day, ip administered for 4 weeks followed by excised heart exposed to global ischemia for 30 mins and reperfusion for 120 mins and measured during first 30 mins of reperfusion by spectrophotometric analysis. The format is functional, organism-based. The procedure, abridged: (§2)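 HFD or SD rats, dosed 20 mg/kg/day i.p. for the final 28 days, anaesthetised with ethyl carbamate (2 g/kg i.p.). Hearts Langendorff-perfused with Krebs–Henseleit buffer (pH 7.4, 37 °C, 12 ml/min); 40 min stabilization, 30 min global no-flow ischemia, 120 min reperfusion. Coronary effluent collected on ice before ischemia and at 10, 20, 30 min reperfusion; LDH activity by McQueen method. n=6–7.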

The subject of data set [9] is Rattus norvegicus. In words: Inhibition of ischemia/reperfusion-induced inflammation in ischemia/reperfusion-induced myocardial injury and high fat diet fed obese Wistar rat model assessed as decrease in cardiac IL-1 beta level at 20 mg/kg/day, ip administered for 4 weeks followed by excised heart exposed to global ischemia for 30 mins and reperfusion for 120 mins by ELISA. The format is functional, organism-based. The procedure, abridged:
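Male Wistar rats on standard or 60% kcal fat diet for 12 weeks; last 28 days i.p. 20 mg/kg/day in saline with 2% DMSO and 5% Cremophor-EL, or vehicle. Hearts perfused by Langendorff with KH buffer at 12 ml/min, 37°C, then 40 min stabilization, 30 min global no-flow ischemia and 120 min reperfusion. Cytokines measured in LV tissue; n=6–7 per group.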

Data set [10] can be described thus: Effect on left ventricular end diastolic pressure in standard diet fed Wistar rat model at 20 mg/kg/day, ip administered for 4 weeks (reference value: 3+/-1 mm Hg). Type of data set: toxicity, organism-based. To be noted: in vivo, 672 h.
Data set [11] relates to Rattus norvegicus. Kind of data set: Cardioprotective activity against myocardial ischemia/reperfusion injury-induced contractile impairment and high fat diet fed obese Wistar rat model assessed as left ventricular end diastolic pressure at 20 mg/kg/day, ip administered for 4 weeks followed by excised heart exposed to global ischemia for 30 mins and reperfusion for 120 mins and measured at the end of reperfusion (reference value: 27 +/-1 mmHg). Type of data set: functional.

The nature of data set [12]: Effect on BNP level in standard diet fed Wistar rat plasma at 20 mg/kg/day, ip administered for 4 weeks. The format is toxicity, organism-based. To be noted: in vivo, 672 h. The procedure, abridged: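 Male Wistar rats on HFD or SD for 12 weeks received 20 mg/kg/day i.p. (saline, 2% DMSO, 5% Cremophor-EL) or vehicle for the last 28 days. Circulating IL-1β, TNF-α, BNP and Gal-3 quantified by ELISA in blood collected after sacrifice. n=6–7 per group.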

Data set [13] has as its system Rattus norvegicus. Kind of data set: Cardioprotective activity against ischemia/reperfusion-induced myocardial injury and standard diet fed Wistar rat model assessed as decrease in LDH activity in coronary effluents at 20 mg/kg/day, ip administered for 4 weeks followed by excised heart exposed to global ischemia for 30 mins and reperfusion for 120 mins and measured during first 20 mins of reperfusion by spectrophotometric analysis. Type of data set: functional, organism-based. The procedure, abridged: as §2

Data set [14] can be described thus: Drug metabolism in PBS assessed as half time for compound hydrolysis to 2-(5-(2-Chlorobenzyl)-2-oxo-1,3,4-oxadiazol-3(2H)-yl)acetic acid at 100 uM at pH 7.4 by RP-HPLC analysis. Type of data set: ADME. The procedure, abridged:
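Compound added from 10 mM DMSO stock to 50 mM PBS, pH 7.4, 37 °C. Sampled over 48 h and quantified by RP-HPLC (phenyl column, 226/254 nm) against external standards of ester and acid.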

Data set [15] deals with Rattus norvegicus. In words: Antiinflammatory activity against high fat diet fed-induced metaflammation Wistar rat model assessed as reduction in HFD-induced anthropometric alterations by measuring reduction in liver weight at 20 mg/kg/day, ip administered for 4 weeks. The format is functional, organism-based. The procedure, abridged:
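Male Wistar rats on high-fat diet (60% kcal fat) or standard diet for 12 weeks; 20 mg/kg/day i.p. or vehicle (saline, 2% DMSO, 5% Cremophor-EL) over the last 28 days. Body weight recorded weekly. After sacrifice, abdominal, epididymal, retroperitoneal and perirenal fat, liver and heart excised and weighed. Cardiac somatic index = heart weight/body weight ×100. n=6–7 per group.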

Usually half-life stands for the time in which the quantity being followed falls by half. As to `CCOC(=O)Cn1nc(Cc2ccccc2Cl)oc1=O`, the inhibition result in data set [1], in data set [2] and in data set [9] was “Active” in each case. For the same compound, the Activity in [3] is 65 mmHg; in data set [4] it was 13 mmHg; in data set [6], “Non-Toxic”; in data set [10], 3 mmHg; in data set [11], 18 mmHg; in data set [12], “Non-Toxic”. The half-life at 100 µM is 1.08 h in [5] and more than 48 h in data set [14]. Besides, the result in data set [7], in data set [8], in [13] and in data set [15] was Active.
